# Assay results published in ChEMBL document CHEMBL1138784, “Rational design, synthesis, and biological evaluation of bis(pyrimido[5,6,1-de]acridines) and bis(pyrazolo[3,4,5-kl]acridine-5-carboxamides) as new anticancer agents” (J Med Chem, 2004).
# What was measured:
# DU-145 [1] = assay: Percent growth of prostate DU-145 cell line was determined at 10e-5 M concentration after 48 hr of exposing; type: functional, Homo sapiens
# [2] = Percent growth of melanoma LOX IMV1 cell line was determined at 10e-8 M concentration after 48 hr of exposing; type: functional, Homo sapiens
# How it was run: (§1)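 NCI sulforhodamine B screen. Cells seeded by growth rate, 24 h drug-free, then 48 h exposure to 10^-8, 10^-6 or 10^-5 M. Protein-stain optical density expressed as percent growth relative to untreated control (100%); negative values indicate cell kill.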
# [3] = Cytotoxicity against human MKN45 cancer cell line was determined after 1 hr; type: cell-based; details: Cancer cell lines
# How it was run: (§2)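 MTT colorimetric assay. Cells seeded by growth characteristics and preincubated 24 h, then exposed to drug for 1 h or 144 h at 37 °C, 5% CO2. H460M, MKN45 and PC-3 were grown in RPMI 1640 with 10% FCS. HCT116 was grown in D-MEM with 10% FBS and 2 mM glutamine.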
# OVCAR-4 [4] = assay: Percent growth of ovarian OVCAR-4 cell line was determined at 10e-8 M concentration after 48 hr of exposing; type: functional, Homo sapiens; how it was run: as §1
# OVCAR-4 [5] = assay: Percent growth of ovarian OVCAR-4 cell line was determined at 10e-5 M concentration after 48 hr of exposing; type: functional, Homo sapiens; how it was run: as §1
# [6] = Cytotoxicity against human H460M cancer cell line was determined after 144 hr; type: functional, cell-based; details: Cancer cell lines; how it was run: as §2
# OVCAR-4 [7] = assay: Percent growth of ovarian OVCAR-4 cell line was determined at 10e-6 M concentration after 48 hr of exposing; type: functional, Homo sapiens; how it was run: as §1
# [8] = Percent growth of melanoma LOX IMV1 cell line was determined at 10e-5 M concentration after 48 hr of exposing; type: functional, Homo sapiens; how it was run: as §1
# SNB-19 [9] = assay: Percent growth of CNS SNB-19 cell line was determined at 10e-8 M concentration after 48 hr of exposing; type: functional, Homo sapiens; how it was run: as §1
# 786-0 [10] = assay: Percent growth of renal 786-O cell line was determined at 10e-6 M concentration after 48 h of exposing; type: functional, Homo sapiens; how it was run: as §1
# [11] = Cytotoxicity against human HCT116 cancer cell line was determined after 1 hr; type: cell-based; details: HCT-116, 1 h; how it was run: as §2
# HCT-116 = assay: Cytotoxicity against human HCT116 cancer cell line was determined after 144 hr; type: functional, cell-based; details: HCT-116, 144 h; how it was run: as §2
# SNB-19 [12] = assay: Percent growth of CNS SNB-19 cell line was determined at 10e-5 M concentration after 48 hr of exposing; type: functional, Homo sapiens; how it was run: as §1
# NCI-H460 [13] = assay: Percent growth of lung NCI-H460 cell line was determined at 10e-8 M concentration after 48 hr of exposing; type: functional, Homo sapiens; how it was run: as §1
# 786-0 [14] = assay: Percent growth of renal 786-O cell line was determined at 10e-5 M concentration after 48 hr of exposing; type: functional, Homo sapiens; how it was run: as §1
# MCF7 [15] = assay: Percent growth of breast MCF-7 cell line was determined at 10e-5 M concentration after 48 hr of exposing; type: functional, Homo sapiens
# NCI-H460 [16] = assay: Percent growth of lung NCI-H460 cell line was determined at 10e-6 M concentration after 48 hr of exposing; type: functional, Homo sapiens; how it was run: as §1
# SNB-19 [17] = assay: Percent growth of CNS SNB-19 cell line was determined at 10e-6 M concentration after 48 hr of exposing; type: functional, Homo sapiens; how it was run: as §1
# [18] = Cytotoxicity against doxorubicin resistant LoVo cell line was determined against 1 hour; type: cell-based; details: Homo sapiens
# How it was run: (§3)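 MTT assay on doxorubicin-sensitive LoVo and resistant LoVo/Dx cells, 24 h preincubation, then 1 h or 144 h drug exposure at 37 °C, 5% CO2. IC50 in nM. Resistance index is IC50 on LoVo/Dx divided by IC50 on LoVo.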
# MOLT-4 [19] = assay: Percent growth of leukemia MOLT-4 cell line was determined at 10e-8 M concentration after 48 hr of exposing; type: functional, Homo sapiens; how it was run: as §1
# MCF7 [20] = assay: Percent growth of breast MCF-7 cell line was determined at 10e-6 M concentration after 48 h of exposing; type: functional, Homo sapiens
# LoVo [21] = assay: Cytotoxicity against human LoVo cancer cell line was determined after 144 hr; type: functional, cell-based; how it was run: as §3
# HT-29 = assay: Cytotoxicity is determined as the concentration required to inhibit the growth of human colon adenocarcinoma (HT-29) cell line; type: functional, cell-based
# MOLT-4 [22] = assay: Percent growth of leukemia MOLT-4 cell line was determined at 10e-6 M concentration after 48 h of exposing; type: functional, Homo sapiens; how it was run: as §1
# [23] = Cytotoxicity against human LoVo cancer cell line was determined after 1 hr; type: cell-based; how it was run: as §3
# 786-0 [24] = assay: Percent growth of renal 786-O cell line was determined at 10e-8 M concentration after 48 h of exposing; type: functional, Homo sapiens; how it was run: as §1
# SW-620 [25] = assay: Percent growth of colon SW-620 cell line was determined at 10e-8 M concentration after 48 hr of exposing; type: functional, Homo sapiens; how it was run: as §1
# MKN-45 = assay: Cytotoxicity against human MKN45 cancer cell line was determined after 144 hr; type: functional, cell-based; details: MKN-45, 144 h; how it was run: as §2
# [26] = Cytotoxicity against human PC3 cancer cell line was determined after 1 hr; type: cell-based; details: Cancer cell lines; how it was run: as §2
# [27] = Cytotoxicity against human H460M cancer cell line was determined after 1 hr; type: cell-based; details: Cancer cell lines; how it was run: as §2
# SW-620 [28] = assay: Percent growth of colon SW-620 cell line was determined at 10e-5 M concentration after 48 hr of exposing; type: functional, Homo sapiens; how it was run: as §1
# PC-3 = assay: Cytotoxicity against human PC3 cancer cell line was determined after 144 hr; type: functional, cell-based; details: PC-3, 144 h; how it was run: as §2
# [29] = Percent growth of melanoma LOX IMV1 cell line was determined at 10e-6 M concentration after 48 hr of exposing; type: functional, Homo sapiens; how it was run: as §1
# SW-620 [30] = assay: Percent growth of colon SW-620 cell line was determined at 10e-6 M concentration after 48 hr of exposing; type: functional, Homo sapiens; how it was run: as §1
# LoVo [31] = assay: Ratio of IC50 against sensitive LoVo cell line and that of doxorubicin resistance LoVo cell line was determined after 1 hr exposure; type: functional, Homo sapiens
# MOLT-4 [32] = assay: Percent growth of leukemia MOLT-4 cell line was determined at 10e-5 M concentration after 48 hr of exposing; type: functional, Homo sapiens; how it was run: as §1
# LoVo [33] = assay: Cytotoxicity against doxorubicin resistant LoVo cell line was determined against 144 hrs; type: functional, cell-based; details: Homo sapiens; how it was run: as §3
# MCF7 [34] = assay: Percent growth of breast MCF-7 cell line was determined at 10e-8 M concentration after 48 hr of exposing; type: functional, Homo sapiens
# NCI-H460 [35] = assay: Percent growth of lung NCI-H460 cell line was determined at 10e-5 M concentration after 48 hr of exposing; type: functional, Homo sapiens; how it was run: as §1
# DU-145 [36] = assay: Percent growth of prostate DU-145 cell line was determined at 10e-6 M concentration after 48 hr of exposing; type: functional, Homo sapiens
# DU-145 [37] = assay: Percent growth of prostate DU-145 cell line was determined at 10e-8 M concentration after 48 h of exposing; type: functional, Homo sapiens
# Nucleic Acid = assay: Binding site preference is determined as the ratio of Poly (dA-dT)2 to Poly (dG-dC)2; type: nucleic-acid assay
# How it was run: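 Ethidium displacement fluorometry at pH 7.0 (10 mM Na2HPO4, 10 mM NaH2PO4, 1 mM EDTA) with 1.26 μM ethidium bromide and 1 μM [poly(dA-dT)]2 or [poly(dG-dC)]2, 20 °C. Ex 546 nm, em 595 nm, drug added serially from a DMSO stock. Preference taken from the [AT]/[GC] ratio of C50 values, counted significant only below 0.7 or above 1.3.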
compound,measurement,setting,value
COc1ccc2c(c1)c(=O)c1c(NCCCN(C)CCCNc3ccc4c(=O)n(CCN(C)C)c(=O)n5c6ccc(OC)cc6c(=O)c3c45)ccc3c(=O)n(CCN(C)C)c(=O)n2c31,Growth,DU-145 [1],-66%
same,Growth,[2],26%
same,IC50,[3],0.05 nM
same,Growth,OVCAR-4 [4],0%
same,Growth,OVCAR-4 [5],-72%
same,IC50,[6],< 0.001 nM
same,Growth,OVCAR-4 [7],-37%
same,Growth,[8],-91%
same,Growth,SNB-19 [9],38%
same,Growth,786-0 [10],10%
same,IC50,[11],0.85 nM
same,IC50,HCT-116,0.66 nM
same,Growth,SNB-19 [12],-48%
same,Growth,NCI-H460 [13],14%
same,Growth,786-0 [14],-79%
same,Growth,MCF7 [15],-63%
same,Growth,NCI-H460 [16],-20%
same,Growth,SNB-19 [17],14%
same,IC50,[18],76 nM
same,Growth,MOLT-4 [19],6%
same,Growth,MCF7 [20],-3%
same,IC50,LoVo [21],0.95 nM
same,IC50,HT-29,< 0.1 nM
same,Growth,MOLT-4 [22],-33%
same,IC50,[23],18 nM
same,Growth,786-0 [24],37%
same,Growth,SW-620 [25],30%
same,IC50,MKN-45,0.0028 nM
same,IC50,[26],4.7 nM
same,IC50,[27],0.06 nM
same,Growth,SW-620 [28],-49%
same,IC50,PC-3,1.2 nM
same,Growth,[29],-34%
same,Growth,SW-620 [30],-2%
same,Resistance index,LoVo [31],4.2
same,Growth,MOLT-4 [32],-62%
same,IC50,LoVo [33],7.6 nM
same,Growth,MCF7 [34],39%
same,Growth,NCI-H460 [35],-87%
same,Growth,DU-145 [36],3%
same,Growth,DU-145 [37],40%
same,Binding site preference,Nucleic Acid,2.1
CN(C)CCn1c(=O)c2ccc(NCCCN(C)CCCNc3ccc4c(=O)n(CCN(C)C)c(=O)n5c6ccc([N+](=O)[O-])cc6c(=O)c3c45)c3c(=O)c4cc([N+](=O)[O-])ccc4n(c1=O)c23,Growth,DU-145 [1],-83%
same,Growth,[2],16%
same,IC50,[3],1.3 nM
same,Growth,OVCAR-4 [4],31%
same,Growth,OVCAR-4 [5],-65%
same,IC50,[6],0.19 nM
same,Growth,OVCAR-4 [7],-54%
same,Growth,[8],-69%
same,Growth,SNB-19 [9],37%
same,Growth,786-0 [10],-4%
same,IC50,[11],2.9 nM
same,IC50,HCT-116,1.1 nM
same,Growth,SNB-19 [12],-66%
same,Growth,NCI-H460 [13],10%
same,Growth,786-0 [14],-63%
same,Growth,MCF7 [15],-55%
same,Growth,NCI-H460 [16],-36%
same,Growth,SNB-19 [17],-25%
same,IC50,[18],380 nM
same,Growth,MOLT-4 [19],-2%
same,Growth,MCF7 [20],-2%
same,IC50,LoVo [21],7.6 nM
same,IC50,HT-29,< 0.1 nM
same,Growth,MOLT-4 [22],-31%
same,IC50,[23],42 nM
same,Growth,786-0 [24],33%
same,Growth,SW-620 [25],42%
same,IC50,MKN-45,0.29 nM
same,IC50,[26],11 nM
same,IC50,[27],0.93 nM
same,Growth,SW-620 [28],-16%
same,IC50,PC-3,4.5 nM
same,Growth,[29],-56%
same,Growth,SW-620 [30],5%
same,Resistance index,LoVo [31],9
same,Growth,MOLT-4 [32],-50%
same,IC50,LoVo [33],67 nM
same,Growth,MCF7 [34],21%
same,Growth,NCI-H460 [35],-60%
same,Growth,DU-145 [36],-13%
same,Growth,DU-145 [37],35%
same,Binding site preference,Nucleic Acid,2.4
